From PMC10842602 (Bioorganic & medicinal chemistry, 2023)

Target: T1, WT human SLACK (Homo sapiens, UniProt Q5JUK3)
T1 sequence (Q5JUK3 1-1235 isoform Q5JUK3-3): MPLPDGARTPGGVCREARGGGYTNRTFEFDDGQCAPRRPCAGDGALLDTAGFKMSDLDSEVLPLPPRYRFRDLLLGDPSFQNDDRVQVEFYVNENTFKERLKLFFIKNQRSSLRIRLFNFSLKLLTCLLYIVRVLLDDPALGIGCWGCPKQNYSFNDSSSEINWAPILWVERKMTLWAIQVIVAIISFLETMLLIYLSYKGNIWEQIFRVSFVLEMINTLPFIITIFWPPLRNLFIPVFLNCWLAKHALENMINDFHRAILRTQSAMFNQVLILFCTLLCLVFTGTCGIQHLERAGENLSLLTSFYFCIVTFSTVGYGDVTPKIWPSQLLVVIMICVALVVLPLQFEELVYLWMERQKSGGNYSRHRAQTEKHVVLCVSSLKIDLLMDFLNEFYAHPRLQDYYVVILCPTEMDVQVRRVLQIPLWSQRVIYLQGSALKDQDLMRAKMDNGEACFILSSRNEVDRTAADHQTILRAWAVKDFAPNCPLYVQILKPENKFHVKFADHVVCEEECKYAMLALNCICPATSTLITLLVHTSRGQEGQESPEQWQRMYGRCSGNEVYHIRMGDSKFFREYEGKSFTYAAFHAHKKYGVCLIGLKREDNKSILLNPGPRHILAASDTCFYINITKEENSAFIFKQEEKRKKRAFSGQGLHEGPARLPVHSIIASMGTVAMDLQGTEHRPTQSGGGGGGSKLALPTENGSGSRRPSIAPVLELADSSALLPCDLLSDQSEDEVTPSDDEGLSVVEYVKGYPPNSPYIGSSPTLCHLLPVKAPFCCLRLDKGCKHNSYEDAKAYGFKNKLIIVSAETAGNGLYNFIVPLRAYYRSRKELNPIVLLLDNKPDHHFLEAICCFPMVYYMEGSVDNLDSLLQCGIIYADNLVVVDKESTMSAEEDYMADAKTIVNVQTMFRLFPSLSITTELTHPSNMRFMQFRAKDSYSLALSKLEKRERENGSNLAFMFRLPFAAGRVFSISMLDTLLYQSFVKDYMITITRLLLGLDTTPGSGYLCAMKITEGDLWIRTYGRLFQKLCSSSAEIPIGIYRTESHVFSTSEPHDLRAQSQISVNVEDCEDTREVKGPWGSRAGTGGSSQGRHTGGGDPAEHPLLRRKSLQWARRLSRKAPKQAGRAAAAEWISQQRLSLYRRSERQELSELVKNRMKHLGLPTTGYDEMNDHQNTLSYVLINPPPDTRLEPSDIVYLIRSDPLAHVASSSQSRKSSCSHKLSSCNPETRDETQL
Experiment: Tl+ flux assay in HEK-293 cells stably expressing WT human SLACK
Type: cell-based
Conditions: for IC50 / EC50: CRC; for Mode: Tl+ flux, HEK-293 cells expressing WT SLACK
How it was run: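 Stably transfected HEK-293 cells expressing wild-type human SLACK; thallium flux read-out. IC50 or EC50 taken from concentration-response curves, and each compound classed as inhibitor, activator or not active. Efficacy is the response amplitude at 30 μM test compound, as a percentage of the maximum response to a reference SLACK inhibitor (for inhibitors) or loxapine (for activators).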

[1] = IC50 for compounds of mode Inh (also cells printed Inactive)

Row | SMILES | IC50 / EC50 (EC50 for compounds of mode Act) | IC50 / EC50 [1] | Mode
1 | CCCCOc1ccccc1S(=O)(=O)N1CC(c2nc(-c3ccsc3)no2)C1 [Compound 28, 5-(1-((2-Butoxyphenyl)sulfonyl)azetidin-3-yl)-3-(thiophen-3-yl)-1,2,4-oxadiazole] | – | Inactive | Inactive
2 | CCOc1ccccc1CN1CC(c2nc(-c3ccsc3)no2)C1 [Compound 31] | >10 µM | – | –
3 | CCOc1ccccc1C(C)N1CC(c2nc(-c3ccsc3)no2)C1 (centres unmarked) [Compound 32] | >10 µM | – | –
4 | CCOc1ccccc1C(=O)N1CC(c2nc(-c3ccsc3)no2)C1 [Compound 33] | >10 µM | – | –
5 | CCOc1ccccc1CC(=O)N1CC(c2nc(-c3ccsc3)no2)C1 [Compound 34] | >10 µM | – | –
6 | CCOc1ccccc1NC(=O)N1CC(c2nc(-c3ccsc3)no2)C1 [Compound 35] | >10 µM | – | –
7 | CCOc1ccccc1OC(=O)N1CC(c2nc(-c3ccsc3)no2)C1 [Compound 36] | >10 µM | – | –
8 | CCOc1ccccc1S(=O)(=O)N1CC(c2nc(-c3ccccc3)no2)C1 [Compound 40, 5-(1-((2-Ethoxyphenyl)sulfonyl)azetidin-3-yl)-3-phenyl-1,2,4-oxadiazole] | – | >10 µM | –
9 | CCOc1ccccc1S(=O)(=O)N1CC(c2nc(-c3ccccc3F)no2)C1 [Compound 41, 5-(1-((2-Ethoxyphenyl)sulfonyl)azetidin-3-yl)-3-(2-fluorophenyl)-1,2,4-oxadiazole] | – | 7.9 µM | –
10 | CCOc1ccccc1S(=O)(=O)N1CC(c2nc(-c3cccc(F)c3)no2)C1 [Compound 42, 5-(1-((2-Ethoxyphenyl)sulfonyl)azetidin-3-yl)-3-(3-fluorophenyl)-1,2,4-oxadiazole] | – | Inactive | Inactive
11 | CCOc1ccccc1S(=O)(=O)N1CC(c2nc(-c3ccccc3C(F)(F)F)no2)C1 [Compound 47, 5-(1-((2-Ethoxyphenyl)sulfonyl)azetidin-3-yl)-3-(2-(trifluoromethyl)phenyl)-1,2,4-oxadiazole] | 1.9 µM | – | –
12 | CCOc1ccccc1S(=O)(=O)N1CC(c2nc(-c3cccc(C(F)(F)F)c3)no2)C1 [Compound 48, 5-(1-((2-Ethoxyphenyl)sulfonyl)azetidin-3-yl)-3-(3-(trifluoromethyl)phenyl)-1,2,4-oxadiazole] | – | 11 µM | –
13 | CCOc1ccccc1S(=O)(=O)N1CC(c2nc(-c3ccccc3C)no2)C1 [Compound 50, 5-(1-((2-Ethoxyphenyl)sulfonyl)azetidin-3-yl)-3-(o-tolyl)-1,2,4-oxadiazole] | >10 µM | – | –
14 | CCOc1ccccc1S(=O)(=O)N1CC(c2nc(-c3cccc(C)c3)no2)C1 [Compound 51, 5-(1-((2-Ethoxyphenyl)sulfonyl)azetidin-3-yl)-3-(m-tolyl)-1,2,4-oxadiazole] | – | >10 µM | –
15 | CCOc1ccccc1S(=O)(=O)N1CC(c2nc(-c3ccc(C)cc3)no2)C1 [Compound 52, 5-(1-((2-Ethoxyphenyl)sulfonyl)azetidin-3-yl)-3-(p-tolyl)-1,2,4-oxadiazole] | – | Inactive | Inactive
16 | CCOc1ccccc1S(=O)(=O)N1CC(c2nc(-c3ccccc3OC)no2)C1 [Compound 53, 5-(1-((2-Ethoxyphenyl)sulfonyl)azetidin-3-yl)-3-(2-methoxyphenyl)-1,2,4-oxadiazole] | >10 µM | – | –
17 | CCOc1ccccc1S(=O)(=O)N1CC(c2nc(-c3cccc(OC)c3)no2)C1 [Compound 54, 5-(1-((2-Ethoxyphenyl)sulfonyl)azetidin-3-yl)-3-(3-methoxyphenyl)-1,2,4-oxadiazole] | >10 µM | – | –
18 | CCOc1ccccc1S(=O)(=O)N1CC(c2nc(-c3nccs3)no2)C1 [Compound 61, 5-(1-((2-Ethoxyphenyl)sulfonyl)azetidin-3-yl)-3-(thiazol-2-yl)-1,2,4-oxadiazole] | – | Inactive | Inactive

Further lines, results first:

Row | IC50 / EC50 (EC50 for compounds of mode Act) | IC50 / EC50 [1] | Mode | SMILES
19 | 4.8 µM | – | – | O=S(=O)(c1ccccc1F)N1CC(c2nc(-c3ccsc3)no2)C1 [Compound 11, 5-(1-((2-Fluorophenyl)sulfonyl)azetidin-3-yl)-3-(thiophen-3-yl)-1,2,4-oxadiazole]
20 | >10 µM | – | – | O=S(=O)(c1cccc(F)c1)N1CC(c2nc(-c3ccsc3)no2)C1 [Compound 12, 5-(1-((3-Fluorophenyl)sulfonyl)azetidin-3-yl)-3-(thiophen-3-yl)-1,2,4-oxadiazole]
21 | – | Inactive | Inactive | O=S(=O)(c1ccc(F)cc1)N1CC(c2nc(-c3ccsc3)no2)C1 [Compound 13, 5-(1-((4-Fluorophenyl)sulfonyl)azetidin-3-yl)-3-(thiophen-3-yl)-1,2,4-oxadiazole]
22 | 7.5 µM | – | – | O=S(=O)(c1ccccc1Cl)N1CC(c2nc(-c3ccsc3)no2)C1 [Compound 14, 5-(1-((2-Chlorophenyl)sulfonyl)azetidin-3-yl)-3-(thiophen-3-yl)-1,2,4-oxadiazole]
23 | – | Inactive | Inactive | O=S(=O)(c1cccc(Cl)c1)N1CC(c2nc(-c3ccsc3)no2)C1 [Compound 15, 5-(1-((3-Chlorophenyl)sulfonyl)azetidin-3-yl)-3-(thiophen-3-yl)-1,2,4-oxadiazole]
24 | – | Inactive | Inactive | O=S(=O)(c1ccc(Cl)cc1)N1CC(c2nc(-c3ccsc3)no2)C1 [Compound 16, 5-(1-((4-Chlorophenyl)sulfonyl)azetidin-3-yl)-3-(thiophen-3-yl)-1,2,4-oxadiazole]
25 | 6.0 µM | – | – | O=S(=O)(c1ccccc1C(F)(F)F)N1CC(c2nc(-c3ccsc3)no2)C1 [Compound 17, 3-(Thiophen-3-yl)-5-(1-((2-(trifluoromethyl)phenyl)sulfonyl)azetidin-3-yl)-1,2,4-oxadiazole]
26 | 6.2 µM | – | – | O=S(=O)(c1cccc(C(F)(F)F)c1)N1CC(c2nc(-c3ccsc3)no2)C1 [Compound 18, 3-(Thiophen-3-yl)-5-(1-((3-(trifluoromethyl)phenyl)sulfonyl)azetidin-3-yl)-1,2,4-oxadiazole]
27 | – | Inactive | Inactive | O=S(=O)(c1ccc(C(F)(F)F)cc1)N1CC(c2nc(-c3ccsc3)no2)C1 [Compound 19, 3-(Thiophen-3-yl)-5-(1-((4-(trifluoromethyl)phenyl)sulfonyl)azetidin-3-yl)-1,2,4-oxadiazole]
28 | >10 µM | – | – | Cc1cccc(S(=O)(=O)N2CC(c3nc(-c4ccsc4)no3)C2)c1 [Compound 21, 3-(Thiophen-3-yl)-5-(1-(m-tolylsulfonyl)azetidin-3-yl)-1,2,4-oxadiazole]
29 | – | Inactive | Inactive | Cc1ccc(S(=O)(=O)N2CC(c3nc(-c4ccsc4)no3)C2)cc1 [Compound 22, 3-(Thiophen-3-yl)-5-(1-tosylazetidin-3-yl)-1,2,4-oxadiazole]
30 | – | Inactive | Inactive | COc1cccc(S(=O)(=O)N2CC(c3nc(-c4ccsc4)no3)C2)c1 [Compound 24, 5-(1-((3-Methoxyphenyl)sulfonyl)azetidin-3-yl)-3-(thiophen-3-yl)-1,2,4-oxadiazole]
31 | – | Inactive | Inactive | CCNc1ccccc1S(=O)(=O)N1CC(c2nc(-c3ccsc3)no2)C1 [Compound 29]
32 | – | >10 µM | – | CCCc1ccccc1S(=O)(=O)N1CC(c2nc(-c3ccsc3)no2)C1 [Compound 30]
33 | – | 8.0 µM | – | CCOc1ccccc1S(=O)(=O)N1CC(c2nc(-c3ccccc3Cl)no2)C1 [Compound 44, 3-(2-Chlorophenyl)-5-(1-((2-ethoxyphenyl)sulfonyl)azetidin-3-yl)-1,2,4-oxadiazole]
34 | – | Inactive | Inactive | CCOc1ccccc1S(=O)(=O)N1CC(c2nc(-c3cccc(Cl)c3)no2)C1 [Compound 45, 3-(3-Chlorophenyl)-5-(1-((2-ethoxyphenyl)sulfonyl)azetidin-3-yl)-1,2,4-oxadiazole]
35 | – | 11 µM | – | CCOc1ccccc1S(=O)(=O)N1CC(c2nc(-c3ccc(Cl)cc3)no2)C1 [Compound 46, 3-(4-Chlorophenyl)-5-(1-((2-ethoxyphenyl)sulfonyl)azetidin-3-yl)-1,2,4-oxadiazole]
